This experiment deals with T1, OR1A1 (Homo sapiens) (UniProt Q9P1Q5).
T1 sequence (whole entry): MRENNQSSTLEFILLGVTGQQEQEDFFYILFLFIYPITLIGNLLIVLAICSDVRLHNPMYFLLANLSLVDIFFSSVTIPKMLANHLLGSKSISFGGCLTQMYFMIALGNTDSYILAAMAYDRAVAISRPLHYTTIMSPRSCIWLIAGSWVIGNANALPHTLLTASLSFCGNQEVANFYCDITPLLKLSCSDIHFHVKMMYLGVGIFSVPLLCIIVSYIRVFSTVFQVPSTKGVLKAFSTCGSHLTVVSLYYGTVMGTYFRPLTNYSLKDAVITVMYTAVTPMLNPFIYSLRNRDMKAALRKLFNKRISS
To be noted: stereoisomer not certain. The gist of the method: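 Values were gathered from published papers (main text and supplementary material), with extra details requested from the original authors when needed, and checked for typos and inconsistencies. Each receptor–molecule pair is called responsive (active) if the original authors judged the measured signal statistically different from baseline, and non-responsive (inactive) otherwise. Assay methods varied by source, often transient mammalian cell-line luciferase assays. Recorded details include cell line, G-protein, co-transfected protein and tags.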
Take `CC=CC(=O)C1=C(C)C=CCC1(C)C`: the “odorant receptor agonist call” value is “inactive”. With `c1ccccc1` the entry was “inactive”; with `CCC(=O)C(C)S` (stereo unspecified), “inactive”. With `CCC(S)C(C)=O` (stereo unspecified) the entry was “inactive”. Take `CC1=CCC(C(C)C)C=C1` (stereo unspecified): the “odorant receptor agonist call” value is “inactive”.

Take `O=c1ccc2ccccc2o1`: the “odorant receptor agonist call” value was “inactive”. With `CC(C)=CCCC(C)CC(=O)O` (stereo unspecified) the entry was “inactive”; with `CCCCCC=CCCC=O`, “active”; with `CCC=O`, “inactive”. Regarding `CSSSC`, the “odorant receptor agonist call” value was “inactive”. Consider `COc1nccnc1CC(C)C`, for which the “odorant receptor agonist call” value is “inactive”.

Consider `CCC(=O)C(=O)CC`, for which the “odorant receptor agonist call” value is “inactive”. On to `CCCCCCOC(C)=O`, for which the “odorant receptor agonist call” value was “inactive”. To `CCCCCCCC(C)=O` belongs “active”.

For the compound `C=Cc1ccc(O)c(OC)c1`, the “odorant receptor agonist call” value is “inactive”. With `CC1CCC(C(C)C)C(=O)C1` (stereo unspecified) the entry was “active”; with `COC(=O)Cc1ccccc1C`, “active”. As for `CCCSSCCC`, the “odorant receptor agonist call” value is “inactive”.

Regarding `CCCC(=O)OCC`, the “odorant receptor agonist call” value was “inactive”. Regarding `CCCC(=O)C(C)=O`, the “odorant receptor agonist call” value was “inactive”.

Regarding `CC(C)CO`, the “odorant receptor agonist call” value was “inactive”. With `COc1cccc(OC)c1O` the entry was “inactive”; with `CCCCCCC(C)=O`, “active”; with `CCCCCCO`, “inactive”. To `CCCCCCCCC1CCC(=O)O1` (stereo unspecified) belongs “inactive”; to `C=CC(C)=CCC=C(C)CCC=C(C)C`, “inactive”; to `CC(=O)OCC=C(C)C`, “inactive”. In the case of `CN(C)C`, the “odorant receptor agonist call” value is “inactive”. To `Cc1nccnc1C` belongs “inactive”. In the case of `CC(=O)O`, the “odorant receptor agonist call” value is “inactive”. To `COc1ccc2ccc(=O)oc2c1` belongs “inactive”; to `CC(=O)c1cnccn1`, “inactive”; to `CCCCCC(=O)OCC`, “active”. Take `CCC(C)CO` (stereo unspecified): the “odorant receptor agonist call” value is “inactive”. Turning to `CC1=CCC2CC1C2(C)C` (stereo unspecified), the “odorant receptor agonist call” value was “inactive”. To `CC(C)c1ccc(C=O)cc1` belongs “inactive”.

(Values after the M2OR odorant receptor database.)
